Legend:
[1] = test system: Human immunodeficiency virus 1; assay: Ratio of EC50 for HIV1 JSL harboring L10I/L24I/L33F/E35D/M36I/N37S/M46L/I54V/R57K/I62V/L63P/A71V/G73S/82A in protease encoding region to EC50 for HIV1 ERS104pre; assay type: functional
[2] = test system: Human immunodeficiency virus 1; assay: Antiviral activity against HIV1 JSL harboring L10I/L24I/L33F/E35D/M36I/N37S/M46L/I54V/R57K/I62V/L63P/A71V/G73S/82A in protease encoding region infected in human PHA-PBC assessed as inhibition of p24 Gag protein production by ELISA; assay type: functional, organism-based; conditions: Human immunodeficiency virus 1, JSL
Procedure, shortened: (§1)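 Phytohemagglutinin-stimulated PBMs (10^6/ml) infected with 50 TCID50s of each primary isolate, cultured with or without drug in 10-fold serial dilutions. On day 7, supernatant p24 Gag was measured by automated chemiluminescent enzyme immunoassay. […] Triplicate.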

[3] = test system: Human immunodeficiency virus 1; assay: Ratio of EC50 for HIV1 G harboring L10I/V11I/T12E/I15V/L19I/R41K/M46L/L63P/A71T/V82A/L90M in protease encoding region to EC50 for HIV1 ERS104pre; assay type: functional
[4] = test system: Human immunodeficiency virus 1; assay: Ratio of EC50 for HIV1 C harboring L10I/I15V/K20R/L24I/M36I/M46L/I54V/I62V/L63P/K70Q/V82A/L89M in protease encoding region to EC50 for HIV1 ERS104pre; assay type: functional
[5] = test system: Human immunodeficiency virus 1; assay: Antiviral activity against HIV1 MOKW infected in human PHA-PBC assessed as inhibition of p24 Gag protein production by ELISA; assay type: functional, organism-based; conditions: Human immunodeficiency virus 1, MOKW; procedure, shortened: as §1
[6] = test system: Human immunodeficiency virus 1; assay: Antiviral activity against HIV1 B harboring L10I/I15V/E35D/N37E/K45R/I54V/L63P/A71V/V82T/L90M/I93L/C95F in protease encoding region infected in human PHA-PBC assessed as inhibition of p24 Gag protein production by ELISA; assay type: functional, organism-based; conditions: Human immunodeficiency virus 1, B; procedure, shortened: as §1
[7] = test system: Human immunodeficiency virus 1; assay: Antiviral activity against HIV1 C harboring L10I/I15V/K20R/L24I/M36I/M46L/I54V/I62V/L63P/K70Q/V82A/L89M in protease encoding region infected in human PHA-PBC assessed as inhibition of p24 Gag protein production by ELISA; assay type: functional, organism-based; conditions: Human immunodeficiency virus 1, C; procedure, shortened: as §1
[8] = test system: Human immunodeficiency virus 1; assay: Antiviral activity against HIV1 A harboring L10I/I15V/E35D/N37E/K45R/I54V/L63P/A71V/V82T/L90M/I93L/C95F in protease encoding region infected in human PHA-PBC assessed as inhibition of p24 Gag protein production by ELISA; assay type: functional, organism-based; conditions: Human immunodeficiency virus 1, A
Procedure, shortened: (§2)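 Phytohemagglutinin-stimulated PBMs (10^6/ml) infected with 50 TCID50s of each primary isolate, cultured with or without drug in 10-fold serial dilutions. On day 7, supernatant p24 Gag was measured by automated chemiluminescent enzyme immunoassay. Triplicate.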

[9] = test system: Human immunodeficiency virus 1; assay: Antiviral activity against HIV1 TM harboring L10I/K14R/R41K/M46L/I54V/L63P/A71V/V82A/L90M/I93L in protease encoding region infected in human PHA-PBC assessed as inhibition of p24 Gag protein production by ELISA; assay type: functional, organism-based; conditions: Human immunodeficiency virus 1, TM; procedure, shortened: as §1
[10] = test system: Human immunodeficiency virus 1; assay: Antiviral activity against HIV1 G harboring L10I/V11I/T12E/I15V/L19I/R41K/M46L/L63P/A71T/V82A/L90M in protease encoding region infected in human PHA-PBC assessed as inhibition of p24 Gag protein production by ELISA; assay type: functional, organism-based; conditions: Human immunodeficiency virus 1, G; procedure, shortened: as §1
[11] = test system: Human immunodeficiency virus 1; assay: Ratio of EC50 for HIV1 TM harboring L10I/K14R/R41K/M46L/I54V/L63P/A71V/V82A/L90M/I93L in protease encoding region to EC50 for HIV1 ERS104pre; assay type: functional
Procedure, shortened: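 PHA-stimulated PBMs (10^6/ml) infected with 50 TCID50s of primary HIV-1 isolate and cultured with 10-fold serial drug dilutions. Day 7 supernatant p24 Gag measured by chemiluminescent enzyme immunoassay. […] Triplicate. Ratio is resistant isolate EC50 over reference isolate EC50.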

[12] = test system: Human immunodeficiency virus 1; assay: Ratio of EC50 for HIV1 A harboring L10I/I15V/E35D/N37E/K45R/I54V/L63P/A71V/V82T/L90M/I93L/C95F in protease encoding region to EC50 for HIV1 ERS104pre; assay type: functional
[13] = test system: Human immunodeficiency virus 1; assay: Antiviral activity against HIV1 MM harboring L10I/K43T/M46L/I54V/L63P/A71V/V82A/L90M/Q92K in protease encoding region infected in human PHA-PBC assessed as inhibition of p24 Gag protein production by ELISA; assay type: functional, organism-based; conditions: Human immunodeficiency virus 1, MM; procedure, shortened: as §1
[14] = test system: Human immunodeficiency virus 1; assay: Antiviral activity against HIV1 ERS104pre infected in human PHA-PBC assessed as inhibition of p24 Gag protein production by ELISA; assay type: functional, organism-based; conditions: Human immunodeficiency virus 1, ERS104pre; procedure, shortened: as §2
[15] = test system: Human immunodeficiency virus 1; assay: Ratio of EC50 for HIV1 B harboring L10I/I15V/E35D/N37E/K45R/I54V/L63P/A71V/V82T/L90M/I93L/C95F in protease encoding region to EC50 for HIV1 ERS104pre; assay type: functional
[16] = test system: Human immunodeficiency virus 1; assay: Ratio of EC50 for HIV1 MM harboring L10I/K43T/M46L/I54V/L63P/A71V/V82A/L90M/Q92K in protease encoding region infected to EC50 for HIV1 ERS104pre; assay type: functional
[17] = test system: Human immunodeficiency virus 1; assay: Antiviral activity against HIV1 NL4-3 harboring L10F/L33F/M46I/I47V/Q58E/V82I/I84V/I85V amino acid substitution in protease encoding region infected in human MT4 cells assessed as inhibition of p24 Gag protein production selected at 5 uM of GRL-02031 by ELISA; assay type: functional, organism-based; conditions: Human immunodeficiency virus 1, NL4-3, MT4
Procedure, shortened: (§3)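 Cell-free passage used day-7 supernatants. Variants were then tested in MT-4 cells (10^5/ml) with 100 TCID50s, with or without drug, at 37°C. Day-7 p24 Gag was read by chemiluminescent immunoassay; EC50 vs drug-free control; triplicate.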

[18] = test system: Human immunodeficiency virus 1; assay: Antiviral activity against HIV1 NL4-3 harboring L10I/G48V/I54V/L90M amino acid substitution in protease encoding region infected in human MT4 cells assessed as inhibition of p24 Gag protein production selected at 5 uM of saquinavir by ELISA; assay type: functional, organism-based; conditions: Human immunodeficiency virus 1, NL4-3, MT4
Procedure, shortened: as §3, with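 “HIV-1NL4-3 (500 TCID50s) was passaged in MT-4 cells, starting at 0.01–0.03 µM PI and raising the drug generally two- to threefold as virus propagated. Cell-free” for “Cell-free”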

[19] = test system: Human immunodeficiency virus 1; assay: Antiviral activity against HIV1 NL4-3 infected in human MT4 cells assessed as inhibition of p24 gag protein production by ELISA; assay type: functional, organism-based; conditions: Human immunodeficiency virus 1, NL4-3, MT4
Procedure, shortened: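 MT-4 cells (10^5/ml) were infected with 100 TCID50s of HIV-1 and cultured at 37°C with or without various drug concentrations. On day 7, supernatant p24 Gag was measured by automated chemiluminescent enzyme immunoassay. […] Assays were run in triplicate.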

[20] = test system: Human immunodeficiency virus 1; assay: Antiviral activity against HIV1 NL4-3 harboring L23I/K43I/M46I/I50L/G51A/A71V amino acid substitution in protease encoding region infected in human MT4 cells assessed as inhibition of p24 Gag protein production selected at 1 uM of atazanavir by ELISA; assay type: functional, organism-based; conditions: Human immunodeficiency virus 1, NL4-3, MT4
Procedure, shortened: as §3, with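 “HIV-1NL4-3 (500 TCID50s) was passaged in MT-4 cells, starting at 0.01–0.03 µM PI and raising the drug generally two- to threefold as virus propagated. Cell-free” for “Cell-free”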

[21] = test system: Human immunodeficiency virus; assay: Antiviral activity against HIV1 LAI infected in human MT2 cells after 7 days by MTT assay; assay type: functional, organism-based; conditions: Human immunodeficiency virus 1, LAI, MT2, 168 h
[22] = test system: Human immunodeficiency virus 1; assay: Antiviral activity against HIV1 NL4-3 harboring L10F/M46I/I54V/V82A amino acid substitution in protease encoding region infected in human MT4 cells assessed as inhibition of p24 Gag protein production selected at 1 uM of Lopinavir by ELISA; assay type: functional, organism-based; conditions: Human immunodeficiency virus 1, NL4-3, MT4; procedure, shortened: as §3
[23] = test system: Human immunodeficiency virus 1; assay: Antiviral activity against HIV1 NL4-3 harboring L10F/L24I/M46I/L63P/A71V/G73S/V82T amino acid substitution in protease encoding region infected in human MT4 cells assessed as inhibition of p24 Gag protein production selected at 5 uM of indinavir by ELISA; assay type: functional, organism-based; conditions: Human immunodeficiency virus 1, NL4-3, MT4
Procedure, shortened: as §3, with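 “HIV-1NL4-3 (500 TCID50s) was passaged in MT-4 cells, starting at 0.01–0.03 µM PI and raising the drug generally two- to threefold as virus propagated. Cell-free” for “Cell-free”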

[24] = test system: Human immunodeficiency virus 1; assay: Antiviral activity against HIV1 NL4-3 harboring L10F/V32I/M46I/I54M//A71V/I84V amino acid substitution in protease encoding region infected in human MT4 cells assessed as inhibition of p24 Gag protein production selected at 5 uM of amprenavir by ELISA; assay type: functional, organism-based; conditions: Human immunodeficiency virus 1, NL4-3, MT4; procedure, shortened: as §3
[25] = test system: Human immunodeficiency virus 1; assay: Antiviral activity against HIV1 NL4-3 harboring L10F/D30N/K45I/A71V/T74S amino acid substitution in protease encoding region infected in human MT4 cells assessed as inhibition of p24 Gag protein production selected at 5 uM of nelfinavir by ELISA; assay type: functional, organism-based; conditions: Human immunodeficiency virus 1, NL4-3, MT4
Procedure, shortened: as §3, with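 “HIV-1NL4-3 (500 TCID50s) was passaged in MT-4 cells, starting at 0.01–0.03 µM PI and raising the drug generally two- to threefold as virus propagated. Cell-free” for “Cell-free”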

[26] = test system: Human immunodeficiency virus 1; assay: Antiviral activity against HIV1 NL4-3 harboring M46I/V82F/I84V amino acid substitution in protease encoding region infected in human MT4 cells assessed as inhibition of p24 Gag protein production selected at 5 uM of ritonavir by ELISA; assay type: functional, organism-based; conditions: Human immunodeficiency virus 1, NL4-3, MT4
Procedure, shortened: as §3, with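 “HIV-1NL4-3 (500 TCID50s) was passaged in MT-4 cells, starting at 0.01–0.03 µM PI and raising the drug generally two- to threefold as virus propagated. Cell-free” for “Cell-free”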

Compound | EC50 [2] [nM] | EC50 [5] [nM] | EC50 [6] [nM] | EC50 [7] [nM] | EC50 [8] [nM] | EC50 [9] [nM] | EC50 [10] [nM] | EC50 [13] [nM] | EC50 [14] [nM] | further results
Cc1cn([C@H]2C[C@H](N=[N+]=[N-])[C@@H](CO)O2)c(=O)[nH]c1=O [ZIDOVUDINE] | 180 | 16 | > 1000 | 280 | 120 | 890 | 600 | 450 | 5 | Ratio EC50 [1]: 36; Ratio EC50 [3]: >120; Ratio EC50 [4]: 56; Ratio EC50 [11]: 178; Ratio EC50 [12]: 24; Ratio EC50 [15]: 200; Ratio EC50 [16]: 90
CC(C)c1nc(CN(C)C(=O)N[C@H](C(=O)N[C@@H](Cc2ccccc2)C[C@H](O)[C@H](Cc2ccccc2)NC(=O)OCc2cncs2)C(C)C)cs1 [RITONAVIR] | > 1000 | 36 | > 1000 | > 1000 | > 1000 | > 1000 | > 1000 | > 1000 | 36 | EC50 [17]: 260 nM; EC50 [18]: > 1000 nM; EC50 [19]: 21 nM; EC50 [20]: 140 nM; EC50 [21]: 38 nM; EC50 [22]: > 1000 nM; EC50 [23]: > 1000 nM; EC50 [24]: > 1000 nM; EC50 [25]: 80 nM; EC50 [26]: > 1000 nM

Reference: ChEMBL document CHEMBL1649117, “GRL-02031, a novel nonpeptidic protease inhibitor (PI) containing a stereochemically defined fused cyclopentanyltetrahydrofuran potent against multi-PI-resistant human immunodeficiency virus type 1 in vitro” (Antimicrob Agents Chemother, 2009)
